According to ChEMBL document CHEMBL4118097, “Selective Inhibitors of Dual Leucine Zipper Kinase (DLK, MAP3K12) with Activity in a Model of Alzheimer's Disease” (J Med Chem, 2017):

Key:
[1] = biological target: Serine/threonine-protein kinase Chk2 (Homo sapiens) (UniProt O96017); assay: Inhibition of recombinant full length His-tagged human CHK2 expressed in baculovirus expression system at 1 uM by FRET assay relative to control
[2] = biological target: Dual specificity protein kinase CLK2 (Homo sapiens) (UniProt P49760); assay: Inhibition of recombinant GST-tagged human CLK2 catalytic domain(137 to 498 residues)expressed in baculovirus expression system at 1 uM by FRET assay relative to control
Chain of Dual specificity protein kinase CLK2 (Homo sapiens) (P49760 whole entry, looked up, the tested form may be a part): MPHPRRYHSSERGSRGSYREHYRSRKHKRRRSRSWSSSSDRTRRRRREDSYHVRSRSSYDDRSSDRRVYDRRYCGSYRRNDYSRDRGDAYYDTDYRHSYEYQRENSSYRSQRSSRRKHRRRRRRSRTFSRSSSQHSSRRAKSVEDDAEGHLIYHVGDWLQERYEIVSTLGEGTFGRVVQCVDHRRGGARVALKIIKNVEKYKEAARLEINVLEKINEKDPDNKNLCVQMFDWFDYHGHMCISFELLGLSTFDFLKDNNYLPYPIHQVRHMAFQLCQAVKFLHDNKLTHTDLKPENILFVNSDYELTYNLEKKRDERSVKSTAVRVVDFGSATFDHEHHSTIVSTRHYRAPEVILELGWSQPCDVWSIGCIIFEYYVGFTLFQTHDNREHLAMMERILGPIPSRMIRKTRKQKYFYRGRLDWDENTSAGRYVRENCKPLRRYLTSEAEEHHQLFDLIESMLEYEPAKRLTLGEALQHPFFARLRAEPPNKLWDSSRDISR

[3] = biological target: Non-receptor tyrosine-protein kinase TYK2 (Homo sapiens) (UniProt P29597); assay: Inhibition of recombinant N-terminal GST-tagged human TYK2 (833 to 1187 residues) expressed in baculovirus expression system at 1 uM by FRET assay relative to control
How it was run: (§1)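 Single-concentration screen at 1 μM in Life Technologies SelectScreen, across a 220-kinase panel. Z′-LYTE format measures phosphorylation of a labeled peptide by FRET. Results are reported as percent inhibition.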

[4] = biological target: Mitogen-activated protein kinase kinase kinase 9 (Homo sapiens, UniProt P80192); assay: Inhibition of recombinant human GST-tagged MLK1 expressed in baculovirus at 1 uM by FRET assay relative to control
[5] = biological target: G protein-coupled receptor kinase 6 (Homo sapiens) (UniProt P43250); assay: Inhibition of recombinant full length GST-tagged human GRK6 expressed in baculovirus expression system at 1 uM by FRET relative to control; how it was run: as §1
Chain of G protein-coupled receptor kinase 6 (Homo sapiens) (P43250 whole entry, looked up): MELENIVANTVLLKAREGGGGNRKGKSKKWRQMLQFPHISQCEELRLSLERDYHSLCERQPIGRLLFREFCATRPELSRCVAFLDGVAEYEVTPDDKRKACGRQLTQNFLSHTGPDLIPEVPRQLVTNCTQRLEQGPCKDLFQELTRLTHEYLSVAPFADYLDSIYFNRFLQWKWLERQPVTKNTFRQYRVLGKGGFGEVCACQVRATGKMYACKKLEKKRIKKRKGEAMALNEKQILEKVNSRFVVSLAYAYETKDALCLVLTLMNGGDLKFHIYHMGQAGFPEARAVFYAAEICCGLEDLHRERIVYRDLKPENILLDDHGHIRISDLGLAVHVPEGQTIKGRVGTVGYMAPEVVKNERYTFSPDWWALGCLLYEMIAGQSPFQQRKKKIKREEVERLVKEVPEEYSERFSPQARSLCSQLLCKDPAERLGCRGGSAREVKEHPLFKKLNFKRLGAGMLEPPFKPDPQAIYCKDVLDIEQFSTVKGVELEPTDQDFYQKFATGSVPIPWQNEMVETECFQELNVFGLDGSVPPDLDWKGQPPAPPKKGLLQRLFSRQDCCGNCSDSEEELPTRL

[6] = biological target: Calcium/calmodulin-dependent protein kinase type 1D (Homo sapiens) (UniProt Q8IU85); assay: Inhibition of CaMK1delta (unknown origin) at 1 uM by FRET assay relative to control
[7] = biological target: Serine/threonine-protein kinase WNK2 (Homo sapiens) (UniProt Q9Y3S1); assay: Inhibition of recombinant GST-tagged human WNK2 expressed in baculovirus expression system at 1 uM by FRET assay relative to control
How it was run: (§2)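 Single-point screen at 1 μM compound in a 220-kinase panel run by Life Technologies (SelectScreen). Z′-LYTE format: phosphorylation of a labeled peptide substrate read by FRET. Values are reported as percent inhibition.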

[8] = biological target: Serine/threonine-protein kinase 3 (Homo sapiens) (UniProt Q13188); assay: Inhibition of recombinant full length GST-tagged human MST2 expressed in baculovirus at 1 uM by FRET assay relative to control; how it was run: as §1
[9] = biological target: Sphingosine kinase 1 (Homo sapiens) (UniProt Q9NYA1); assay: Inhibition of recombinant full length GST-tagged human SPHK1 expressed in baculovirus expression system at 1 uM by FRET assay relative to control; how it was run: as §1
[10] = biological target: High affinity nerve growth factor receptor (Homo sapiens, UniProt P04629); assay: Inhibition of recombinant His-tagged human TrkA cytoplasmic domain (441 to 796 residues) expressed in baculovirus expression system at 1 uM by FRET assay relative to control; how it was run: as §1
[11] = biological target: Adrenergic receptor alpha-2 (Homo sapiens) (UniProt P08913+P18825+P18089); assay: Binding affinity to alpha2 adrenergic receptor (unknown origin) at 10 uM relative to control; assay type: protein assay
How it was run: (§3)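 Broad radioligand-binding and enzyme screening panel covering 42 targets (biogenic amine and neuropeptide receptors, ion channels, neurotransmitter transporters, acetylcholinesterase). Single test concentration of 10 μM. Results expressed as binding relative to control, with a hit defined as >50% of control.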

[12] = biological target: Myotonin-protein kinase (Homo sapiens) (UniProt Q09013); assay: Inhibition of full length recombinant human DMPK expressed in baculovirus expression system at 1 uM by FRET assay relative to control
[13] = biological target: Sodium-dependent dopamine transporter (Homo sapiens) (UniProt Q01959); assay: Binding affinity to recombinant human dopamine transporter at 10 uM relative to control; how it was run: as §3
[14] = biological target: RAC-beta serine/threonine-protein kinase (Homo sapiens) (UniProt P31751); assay: Inhibition of recombinant full length His-tagged human AKT2 expressed in baculovirus expression system at 1 uM by FRET assay relative to control
Chain of RAC-beta serine/threonine-protein kinase (Homo sapiens) (P31751 whole entry, the tested form may be a part): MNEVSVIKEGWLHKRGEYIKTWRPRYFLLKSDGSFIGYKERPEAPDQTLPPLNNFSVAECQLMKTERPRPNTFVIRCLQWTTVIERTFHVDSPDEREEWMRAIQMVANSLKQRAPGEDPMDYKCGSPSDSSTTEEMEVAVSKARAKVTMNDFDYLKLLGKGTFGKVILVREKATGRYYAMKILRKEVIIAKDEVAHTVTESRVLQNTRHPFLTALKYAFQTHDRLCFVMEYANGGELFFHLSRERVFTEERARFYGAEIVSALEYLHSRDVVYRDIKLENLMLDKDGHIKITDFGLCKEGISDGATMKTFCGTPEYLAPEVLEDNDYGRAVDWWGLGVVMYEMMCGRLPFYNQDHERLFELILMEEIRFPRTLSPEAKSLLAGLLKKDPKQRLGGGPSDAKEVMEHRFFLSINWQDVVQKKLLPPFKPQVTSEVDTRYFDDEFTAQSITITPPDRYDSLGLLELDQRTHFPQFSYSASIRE

[15] = biological target: Tyrosine-protein kinase CSK (Homo sapiens) (UniProt P41240); assay: Inhibition of full length recombinant His-tagged human CSK cytoplasmic domain expressed in Escherichia coli at 1 uM by FRET assay relative to control
[16] = biological target: Homeodomain-interacting protein kinase 1 (Homo sapiens) (UniProt Q86Z02); assay: Inhibition of recombinant GST-tagged human HIPK1 catalytic domain expressed in baculovirus expression system at 1 uM by FRET relative to control; how it was run: as §2
[17] = tested on: RAF proto-oncogene serine/threonine-protein kinase (Homo sapiens), P04049 [Y340D,Y341D]; assay: Inhibition of recombinant N-terminal GST-tagged human RAF1 catalytic domain (306 to 648 residues) Y340D/Y341D double mutant expressed in baculovirus expression system at 1 uM by FRET assay relative to control
How it was run: (§4)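 Part of a 220-kinase panel run at a single concentration of 1 μM. Z′-LYTE format: phosphorylation of a labelled peptide read by FRET. Values reported as percent inhibition.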

[18] = biological target: Serine/threonine-protein kinase 17A (Homo sapiens) (UniProt Q9UEE5); assay: Inhibition of full length recombinant GST-tagged human DRAK1 expressed in baculovirus expression system at 1 uM by FRET assay relative to control
Chain of Serine/threonine-protein kinase 17A (Homo sapiens) (Q9UEE5 whole entry): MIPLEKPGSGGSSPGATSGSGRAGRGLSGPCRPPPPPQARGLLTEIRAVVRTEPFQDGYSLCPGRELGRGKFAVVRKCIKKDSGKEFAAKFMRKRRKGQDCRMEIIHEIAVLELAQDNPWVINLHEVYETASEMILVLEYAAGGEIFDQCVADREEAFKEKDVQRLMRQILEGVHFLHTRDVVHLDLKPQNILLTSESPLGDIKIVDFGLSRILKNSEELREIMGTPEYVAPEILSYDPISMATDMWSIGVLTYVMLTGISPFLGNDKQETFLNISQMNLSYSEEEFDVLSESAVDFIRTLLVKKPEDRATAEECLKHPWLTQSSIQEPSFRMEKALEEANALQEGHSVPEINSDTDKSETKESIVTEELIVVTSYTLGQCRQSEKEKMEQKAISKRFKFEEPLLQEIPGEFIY

[19] = biological target: Serine/threonine-protein kinase PAK 6 (Homo sapiens) (UniProt Q9NQU5); assay: Inhibition of recombinant full length His-tagged human PAK6 expressed in baculovirus expression system at 1 uM by FRET assay relative to control
[20] = biological target: Tyrosine-protein kinase Blk (Homo sapiens) (UniProt P51451); assay: Inhibition of recombinant full length His-tagged human Blk cytoplasmic domain expressed in Baculovirus expression system at 1 uM by FRET assay relative to control
[21] = biological target: Receptor-interacting serine/threonine-protein kinase 2 (Homo sapiens) (UniProt O43353); assay: Inhibition of recombinant His-tagged human RIPK2 catalytic domain (1 to 299 residues) expressed in baculovirus expression system at 1 uM by FRET assay relative to control; how it was run: as §1
Chain of Receptor-interacting serine/threonine-protein kinase 2 (Homo sapiens) (O43353 whole entry, the tested form may be a part): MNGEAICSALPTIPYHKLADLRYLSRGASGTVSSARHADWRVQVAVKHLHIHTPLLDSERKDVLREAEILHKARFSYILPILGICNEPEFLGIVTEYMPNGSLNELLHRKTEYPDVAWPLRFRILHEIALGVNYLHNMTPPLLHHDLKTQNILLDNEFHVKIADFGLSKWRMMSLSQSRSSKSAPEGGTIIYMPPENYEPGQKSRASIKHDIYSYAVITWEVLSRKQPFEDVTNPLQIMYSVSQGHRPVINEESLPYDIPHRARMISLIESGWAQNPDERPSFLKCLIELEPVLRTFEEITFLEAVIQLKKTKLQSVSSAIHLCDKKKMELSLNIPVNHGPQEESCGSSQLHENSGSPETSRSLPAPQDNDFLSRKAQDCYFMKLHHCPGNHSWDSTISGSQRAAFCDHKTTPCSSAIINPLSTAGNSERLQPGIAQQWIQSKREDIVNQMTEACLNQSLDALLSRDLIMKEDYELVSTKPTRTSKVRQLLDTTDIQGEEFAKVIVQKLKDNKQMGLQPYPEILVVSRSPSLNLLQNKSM

[22] = biological target: Serine/threonine-protein kinase 24 (Homo sapiens) (UniProt Q9Y6E0); assay: Inhibition of recombinant full length GST-tagged human MST3 expressed in baculovirus at 1 uM by FRET assay relative to control; how it was run: as §1
Chain of Serine/threonine-protein kinase 24 (Homo sapiens) (Q9Y6E0 whole entry, looked up): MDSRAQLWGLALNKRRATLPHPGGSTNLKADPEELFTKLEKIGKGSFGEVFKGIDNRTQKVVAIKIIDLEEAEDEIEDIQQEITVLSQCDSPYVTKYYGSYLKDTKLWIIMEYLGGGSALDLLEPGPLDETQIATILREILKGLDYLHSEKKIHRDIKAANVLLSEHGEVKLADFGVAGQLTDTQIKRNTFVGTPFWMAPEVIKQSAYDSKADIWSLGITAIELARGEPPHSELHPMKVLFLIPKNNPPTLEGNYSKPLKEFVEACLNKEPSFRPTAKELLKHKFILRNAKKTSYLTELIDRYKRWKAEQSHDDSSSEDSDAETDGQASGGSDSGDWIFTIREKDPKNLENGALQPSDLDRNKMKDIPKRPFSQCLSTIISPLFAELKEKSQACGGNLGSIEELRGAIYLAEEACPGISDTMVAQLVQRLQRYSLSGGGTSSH

[23] = biological target: Dual specificity mitogen-activated protein kinase kinase 6 (Homo sapiens) (UniProt P52564); assay: Inhibition of recombinant human full length His-tagged MKK6 expressed in baculovirus at 1 uM by FRET assay relative to control
[24] = tested on: Epidermal growth factor receptor (Homo sapiens), P00533 [L858R,T790M]; assay: Inhibition of recombinant GST-tagged human EGFR cytoplasmic domain (668 to 1210 residues) T790M/L858R double mutant expressed in baculovirus expression system at 1 uM by FRET assay relative to control; how it was run: as §4
Chain of Epidermal growth factor receptor (Homo sapiens), P00533 [L858R,T790M] (P00533 whole entry T790M/L858R, looked up, the tested form may be a part): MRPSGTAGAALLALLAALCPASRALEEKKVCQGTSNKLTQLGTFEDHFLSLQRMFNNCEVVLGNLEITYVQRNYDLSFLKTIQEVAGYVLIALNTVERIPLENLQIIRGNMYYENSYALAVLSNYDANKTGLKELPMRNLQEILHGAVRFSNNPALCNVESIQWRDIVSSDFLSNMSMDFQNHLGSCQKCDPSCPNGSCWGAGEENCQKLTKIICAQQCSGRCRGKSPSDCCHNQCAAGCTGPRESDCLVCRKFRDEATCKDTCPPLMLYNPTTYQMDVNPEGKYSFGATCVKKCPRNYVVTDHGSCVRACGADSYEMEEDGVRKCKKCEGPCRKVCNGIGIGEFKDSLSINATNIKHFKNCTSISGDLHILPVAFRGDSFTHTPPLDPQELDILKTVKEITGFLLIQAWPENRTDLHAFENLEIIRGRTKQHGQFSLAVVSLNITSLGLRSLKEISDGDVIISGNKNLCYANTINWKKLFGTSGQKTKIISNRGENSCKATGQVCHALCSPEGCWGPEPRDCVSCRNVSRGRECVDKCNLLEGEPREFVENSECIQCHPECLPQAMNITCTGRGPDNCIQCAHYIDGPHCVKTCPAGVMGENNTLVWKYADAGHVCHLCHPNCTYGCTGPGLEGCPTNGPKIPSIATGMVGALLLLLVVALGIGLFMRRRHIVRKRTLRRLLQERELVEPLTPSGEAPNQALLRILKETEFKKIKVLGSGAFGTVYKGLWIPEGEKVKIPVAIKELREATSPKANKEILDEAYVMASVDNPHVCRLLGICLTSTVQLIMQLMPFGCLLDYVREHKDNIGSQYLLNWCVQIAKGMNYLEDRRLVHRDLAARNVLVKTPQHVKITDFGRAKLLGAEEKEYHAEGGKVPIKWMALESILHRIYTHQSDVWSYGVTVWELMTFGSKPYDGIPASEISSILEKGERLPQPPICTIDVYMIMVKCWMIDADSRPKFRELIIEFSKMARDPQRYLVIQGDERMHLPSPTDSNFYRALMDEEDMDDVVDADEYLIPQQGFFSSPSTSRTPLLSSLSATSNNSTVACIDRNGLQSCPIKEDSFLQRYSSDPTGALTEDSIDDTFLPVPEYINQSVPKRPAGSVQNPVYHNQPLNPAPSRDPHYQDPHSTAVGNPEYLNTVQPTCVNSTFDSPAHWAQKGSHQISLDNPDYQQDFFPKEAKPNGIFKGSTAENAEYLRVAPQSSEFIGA

[25] = biological target: Serine/threonine-protein kinase BRSK1 (Homo sapiens) (UniProt Q8TDC3); assay: Inhibition of recombinant full length GST-tagged human BrSK1 expressed in baculovirus expression system at 1 uM by FRET assay relative to control; how it was run: as §1
Chain of Serine/threonine-protein kinase BRSK1 (Homo sapiens) (Q8TDC3 whole entry, the tested form may be a part): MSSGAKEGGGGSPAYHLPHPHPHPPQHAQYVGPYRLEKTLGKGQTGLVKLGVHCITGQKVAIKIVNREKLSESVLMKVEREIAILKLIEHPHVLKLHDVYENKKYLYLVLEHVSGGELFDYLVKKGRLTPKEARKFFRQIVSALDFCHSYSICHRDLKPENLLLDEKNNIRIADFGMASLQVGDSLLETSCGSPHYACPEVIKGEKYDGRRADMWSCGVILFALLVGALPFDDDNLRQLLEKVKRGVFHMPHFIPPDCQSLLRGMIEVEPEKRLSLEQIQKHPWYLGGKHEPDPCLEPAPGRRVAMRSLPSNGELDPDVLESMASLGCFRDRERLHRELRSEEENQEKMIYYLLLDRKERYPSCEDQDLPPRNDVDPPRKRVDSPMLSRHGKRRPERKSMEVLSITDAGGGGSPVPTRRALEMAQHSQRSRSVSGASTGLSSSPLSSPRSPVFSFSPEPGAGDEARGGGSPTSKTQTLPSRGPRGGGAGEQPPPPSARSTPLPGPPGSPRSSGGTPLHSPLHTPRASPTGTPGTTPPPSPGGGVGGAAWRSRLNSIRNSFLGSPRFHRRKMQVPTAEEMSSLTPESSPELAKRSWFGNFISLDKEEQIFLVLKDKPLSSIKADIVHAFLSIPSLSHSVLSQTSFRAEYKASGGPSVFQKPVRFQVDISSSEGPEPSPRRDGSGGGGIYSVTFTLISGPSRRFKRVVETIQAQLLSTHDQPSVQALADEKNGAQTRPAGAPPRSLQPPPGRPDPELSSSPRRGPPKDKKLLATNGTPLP

[26] = biological target: Tyrosine-protein kinase JAK2 (Homo sapiens) (UniProt O60674); assay: Inhibition of recombinant GST-tagged human JAK2 catalytic domain (809 to 1153 residues) expressed in baculovirus expression system at 1 uM by FRET relative to control; how it was run: as §2

Nc1ncc(-c2cc([C@H]3[C@@H]4CN(C5COC5)C[C@@H]43)n(CC3CC3)n2)cc1C(F)(F)F
inhibition [1]: 16.3% | inhibition [2]: 0.3% | inhibition [3]: 9.3% | inhibition [4]: 28.5% | inhibition [5]: -4.2% | inhibition [6]: 11.1% | inhibition [7]: -0.6% | inhibition [8]: 0% | inhibition [9]: -3.3% | inhibition [10]: 56.1% | Activity [11]: > 50% | inhibition [12]: 58.5% | Activity [13]: > 50% | inhibition [14]: -0.3% | inhibition [15]: 14.8% | inhibition [16]: 3.8% | inhibition [17]: 4% | inhibition [18]: 7.5% | inhibition [19]: 5.1% | inhibition [20]: 27.4% | inhibition [21]: 41.4% | inhibition [22]: -7.7% | inhibition [23]: -0.9% | inhibition [24]: 8.2% | inhibition [25]: -0.3% | inhibition [26]: 20.4%

CC(C)n1nc(-c2cnc(N)c(OC(F)(F)F)c2)cc1[C@H]1[C@@H]2CN(C3COC3)C[C@@H]21
inhibition [1]: 12.8% | inhibition [2]: 17.6% | inhibition [3]: 10.7% | inhibition [4]: -7.2% | inhibition [5]: 2.5% | inhibition [6]: 2.8% | inhibition [7]: 1.4% | inhibition [8]: 10.1% | inhibition [9]: -0.2% | inhibition [10]: 67.1% | Activity [11]: > 50% | inhibition [12]: 39.1% | Activity [13]: > 50% | inhibition [14]: 3.1% | inhibition [15]: 6.8% | inhibition [16]: 8.6% | inhibition [17]: -1.9% | inhibition [18]: 5.2% | inhibition [19]: 4.8% | inhibition [20]: 5.3% | inhibition [21]: 34.2% | inhibition [22]: -9.5% | inhibition [23]: 10.6% | inhibition [24]: 9.8% | inhibition [25]: 5.8% | inhibition [26]: 4.6%
